Source: ChEMBL document CHEMBL4350958, “Rational Design of Short Peptide Variants by Using Kunitzin-RE, an Amphibian-Derived Bioactivity Peptide, for Acquired Potent Broad-Spectrum Antimicrobial and Improved Therapeutic Potential of Commensalism Coinfection of Pathogens” (J Med Chem, 2019)

Experiments:
[1] = Bactericidal activity against Salmonella pullorum ATCC 7913 incubated for 24 hrs followed by replating on agar plate and measured after overnight incubation; assay type: functional, Salmonella enterica subsp. enterica serovar Pullorum; conditions: Salmonella enterica, ATCC 7913, 24 h; read-out: MBC>99.9
Method in brief: (§1)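 Mid-log bacteria diluted in MHB to (0.5–1) × 10^5 CFU/mL and mixed 1:1 with peptide serially diluted in 0.2% BSA. After 24 h at 37 °C, 50 μL of each mixture was plated on agar and incubated overnight. MBC taken as the lowest concentration killing >99.9% of cells. At least three independent experiments, each with three technical replicates.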

Escherichia coli [2] = assay: Antibacterial activity against Escherichia coli K88 measured after 24 hrs; assay type: functional
Method in brief: (§2)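 Broth microdilution adapted from NCCLS. Mid-log bacteria were diluted in MHB to a final (0.5–1) × 10^5 CFU mL−1. Peptides were serially diluted in 0.2% BSA and mixed with an equal volume of cells. After 24 h at 37 °C, MIC was read at A492 as the lowest concentration inhibiting 95% of growth. At least three independent experiments, each with three technical replicates.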

[3] = Therapeutic index, ratio of MHC10 for hemolytic activity in human RBC to MIC95 against Candida parapsilosis cgmcc2.3989; assay type: toxicity; conditions: human red blood cells (erythrocytes), read-out: TI
Method in brief: (§3)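 Therapeutic index = MHC divided by MIC. MHC is the lowest concentration giving >10% lysis of human RBC (1 h, 37 °C, 1-128 µM, A576). MIC is 95% growth inhibition by broth microdilution: bacteria in MHB 24 h at 37 °C; Candida in MOPS-buffered RPMI 1640 at (0.5–1) × 10^3 CFU mL−1, 48 h at 28 °C.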

[4] = Therapeutic index, ratio of MHC10 for hemolytic activity in human RBC to MIC95 against Candida tropicalis cgmcc2.1975; assay type: toxicity; conditions: human red blood cells (erythrocytes), read-out: TI; method in brief: as §3
Candida albicans [5] = assay: Antifungal activity against Candida albicans cgmcc2.2086 measured after 48 hrs in presence of MgCl by broth microdilution method; assay type: functional
Staphylococcus aureus [6] = assay: Antibacterial activity against methicillin-resistant Staphylococcus aureus ATCC 43300 measured after 24 hrs; assay type: functional
Method in brief: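 Broth microdilution modified from NCCLS. Mid-log bacteria at (0.5–1) × 10^5 CFU mL−1 in MHB, mixed with peptides serially diluted in 0.2% BSA. Incubated 24 h at 37 °C, read at A492. MIC taken as lowest concentration giving 95% growth inhibition. At least three independent experiments, each with three technical replicates.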

Candida albicans [7] = assay: Antifungal activity against Candida albicans cgmcc2.2086 measured after 48 hrs by broth microdilution method; assay type: functional
Method in brief: (§4)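 Modified CLSI M27-A2 microdilution. Yeast colonies were diluted in MOPS-buffered RPMI 1640 to a final (0.5–1) × 10^3 CFU mL−1 and mixed with an equal volume of peptide serially diluted in 0.2% BSA. After 48 h at 28 °C, MIC was read at A492 as the lowest concentration inhibiting 95% of growth. At least three independent experiments, each with three technical replicates.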

Candida albicans [8] = assay: Antifungal activity against Candida albicans cgmcc2.2086 measured after 48 hrs in presence of NaCl by broth microdilution method; assay type: functional
Staphylococcus aureus [9] = assay: Antibacterial activity against Staphylococcus aureus ATCC 29213 measured after 18 to 24 hrs in presence of MgCl2; assay type: functional
Escherichia coli [10] = assay: Antibacterial activity against Escherichia coli ATCC 25922 measured after 18 to 24 hrs in presence of ZnCl2; assay type: functional
[11] = Therapeutic index, ratio of MHC10 for hemolytic activity in human RBC to MIC95 against Candida albicans cgmcc2.2086; assay type: toxicity; conditions: human red blood cells (erythrocytes), read-out: TI; method in brief: as §3
Escherichia coli [12] = assay: Antibacterial activity against Escherichia coli ATCC 25922 measured after 18 to 24 hrs in presence of NH4Cl; assay type: functional
[13] = test system: Staphylococcus epidermidis; assay: Antibacterial activity against Staphylococcus epidermidis ATCC 12228 measured after 24 hrs; assay type: functional; method in brief: as §2
Salmonella typhimurium [14] = assay: Bactericidal activity against Salmonella typhimurium C7731 incubated for 24 hrs followed by replating on agar plate and measured after overnight incubation; assay type: functional, Salmonella enterica subsp. enterica serovar Typhimurium; conditions: for MBC: Salmonella enterica, C7731, 24 h, read-out: MBC>99.9; method in brief: as §1
Escherichia coli [15] = assay: Bactericidal activity against Escherichia coli K88 incubated for 24 hrs followed by replating on agar plate and measured after overnight incubation; assay type: functional; conditions: for MBC: K88, 24 h, read-out: MBC>99.9; method in brief: as §1
Staphylococcus aureus [16] = assay: Antibacterial activity against Staphylococcus aureus ATCC 29213 measured after 18 to 24 hrs in presence of ZnCl2; assay type: functional
Method in brief: (§5)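 MIC broth microdilution (MHB, 0.2% BSA peptide diluent, A492, 95% inhibition) run in the presence of physiological salts at final concentrations of 6 μM NH4Cl or 8 μM ZnCl2. Three independent assays, each with three technical replicates.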

Staphylococcus aureus [17] = assay: Antibacterial activity against Staphylococcus aureus ATCC 29213 measured after 18 to 24 hrs in presence of NH4Cl; assay type: functional; method in brief: as §5
Salmonella typhimurium [18] = assay: Antibacterial activity against Salmonella typhimurium C7731 measured after 24 hrs; assay type: functional, Salmonella enterica subsp. enterica serovar Typhimurium; method in brief: as §2
Escherichia coli [19] = assay: Bactericidal activity against Escherichia coli UB1005 incubated for 24 hrs followed by replating on agar plate and measured after overnight incubation; assay type: functional; conditions: for MBC: UB1005, 24 h, read-out: MBC>99.9; method in brief: as §1
Candida parapsilosis = assay: Antifungal activity against Candida parapsilosis cgmcc2.3989 measured after 48 hrs by broth microdilution method; assay type: functional; method in brief: as §4
Escherichia coli [20] = assay: Bactericidal activity against Escherichia coli 078 incubated for 24 hrs followed by replating on agar plate and measured after overnight incubation; assay type: functional; conditions: for MBC: Escherichia coli, 078, 24 h, read-out: MBC>99.9
Method in brief: (§6)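 After the 24 h, 37 °C MHB microdilution (0.5–1 × 10^5 CFU mL−1 inoculum, peptides diluted in 0.2% BSA), 50 μL from each well was plated on agar and incubated overnight. MBC was taken as the lowest concentration killing >99.9% of cells. Three or more independent experiments, each with triplicate technical replicates.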

Candida albicans [21] = assay: Antifungal activity against Candida albicans cgmcc2.2086 measured after 48 hrs in presence of FeCl by broth microdilution method; assay type: functional
Escherichia coli [22] = assay: Bactericidal activity against Escherichia coli ATCC 25922 incubated for 24 hrs followed by replating on agar plate and measured after overnight incubation; assay type: functional; conditions: for MBC: ATCC 25922, 24 h, read-out: MBC>99.9; method in brief: as §6
Staphylococcus aureus [23] = assay: Bactericidal activity against Staphylococcus aureus ATCC 29213 incubated for 24 hrs followed by replating on agar plate and measured after overnight incubation; assay type: functional
Method in brief: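 After the 24 h, 37 °C MHB microdilution MIC assay, 50 μL from each well was plated on agar and incubated overnight. MBC taken as lowest peptide concentration killing >99.9% of cells. At least three independent experiments, each with three technical replicates.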

Pseudomonas aeruginosa = assay: Bactericidal activity against Pseudomonas aeruginosa ATCC 27853 incubated for 24 hrs followed by replating on agar plate and measured after overnight incubation; assay type: functional; method in brief: as §1
[24] = Salmonella enterica, C7731, 24 h
[25] = Lodderomyces parapsilosis, cgmcc2.3989, 48 h
[26] = Salmonella enterica subsp. enterica serovar Typhimurium

Substance	MBC [1] [µM]	MIC95 (Escherichia coli [2]; K88, 24 h) [µM]	selectivity ratio [3]	selectivity ratio [4]	MIC95 (Candida albicans [5]; cgmcc2.2086, 48 h) [µM]	MIC95 (Staphylococcus aureus [6]; ATCC 43300, 24 h) [µM]	MIC95 (Candida albicans [7]; cgmcc2.2086, 48 h) [µM]	MIC95 (Candida albicans [8]; cgmcc2.2086, 48 h) [µM]	MIC95 (Staphylococcus aureus [9]) [µM]	MIC95 (Escherichia coli [10]) [µM]	selectivity ratio [11]	MIC95 (Escherichia coli [12]) [µM]	MIC95 ([13]; ATCC 12228, 24 h) [µM]	MBC (Salmonella typhimurium [14]) [µM]	MBC (Escherichia coli [15]) [µM]	MIC95 (Staphylococcus aureus [16]) [µM]	MIC95 (Staphylococcus aureus [17]) [µM]	MIC95 (Salmonella typhimurium [18]; [24]) [µM]	MIC95 (Candida parapsilosis; [25]) [µM]	MIC95 (Candida albicans [21]; cgmcc2.2086, 48 h) [µM]	also measured
H-AARIILRPRFR-NH2	64	16	2	2	> 128	> 128	> 128	> 128	> 128	32	2	16	> 128	32	32	> 128	> 128	16	> 128	> 128	MBC (Escherichia coli [19]): 16 µM; MBC (Escherichia coli [20]): 16 µM; MBC (Escherichia coli [22]): 32 µM
H-AARIILRDRFR-NH2	–	> 128	2	2	> 128	> 128	> 128	> 128	> 128	> 128	2	> 128	> 128	–	–	> 128	> 128	> 128	> 128	> 128	–
POLYMYXIN B	–	–	–	–	–	–	–	–	32	2	–	2	–	–	–	32	32	–	–	–	MIC95 (Escherichia coli [2]): 0.5 µM; MBC>99.9 (Staphylococcus aureus [23]): 64 µM; MIC95 (Candida albicans [5]): 32 µM; MIC95 (Staphylococcus aureus [6]): 64 µM; MIC95 (Candida albicans [7]): 32 µM; MIC95 (Candida albicans [8]): 128 µM; MIC95 [13]: 32 µM; MBC>99.9 (Salmonella typhimurium [14]; [26]): 4 µM; MBC>99.9 (Escherichia coli [15]): 1 µM; MIC95 (Salmonella typhimurium [18]; [26]): 2 µM; MBC>99.9 (Pseudomonas aeruginosa): 4 µM; MBC>99.9 (Escherichia coli [19]): 2 µM; MIC95 (Candida parapsilosis): 8 µM; MBC>99.9 (Escherichia coli [20]): 1 µM; MIC95 (Candida albicans [21]): 32 µM; MBC>99.9 (Escherichia coli [22]): 4 µM
H-AARIILRTRFR-NH2	16	4	4	4	> 128	16	128	> 128	32	8	4	8	16	32	8	16	16	16	64	> 128	MBC (Staphylococcus aureus [23]; ATCC 29213, 24 h, read-out: MBC>99.9): 32 µM; MBC (Escherichia coli [19]): 8 µM; MBC (Escherichia coli [20]): 8 µM; MBC (Escherichia coli [22]): 16 µM
